Assay results as given in ChEMBL document CHEMBL1212768, “Screening and quantification of the expression of antibiotic resistance genes in Acinetobacter baumannii with a microarray” (2010).
Converted amounts (≈) assume the structure as drawn.

Legend:
Assay type in all cases: functional
Acinetobacter baumannii [1] = test: Antibacterial activity against multidrug-resistant Acinetobacter baumannii BM4666 by antimicrobial susceptibility assay
Procedure, shortened: (§1)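 MICs measured by Etest on Mueller-Hinton agar. Disk diffusion on the same medium was used for susceptibility screening. Strains were grown at 37°C in brain heart infusion broth or agar. Mutants were picked from antibiotic gradient plates, taking colonies growing above the normal MIC. Those resistant to several drug classes by diffusion were kept.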

Acinetobacter baumannii [2] = test: Antibacterial activity against Acinetobacter baumannii BM4467 by antimicrobial susceptibility assay; procedure, shortened: as §1
Acinetobacter baumannii [3] = test: Antibacterial activity against multidrug-resistant Acinetobacter baumannii BM4676 by antimicrobial susceptibility assay; procedure, shortened: as §1
Acinetobacter baumannii [4] = test: Antibacterial activity against Acinetobacter baumannii BM4454 by antimicrobial susceptibility assay; procedure, shortened: as §1
Acinetobacter baumannii [5] = test: Antibacterial activity against multidrug-resistant Acinetobacter baumannii BM4675 by antimicrobial susceptibility assay; procedure, shortened: as §1
Acinetobacter baumannii [6] = test: Antibacterial activity against multidrug-resistant Acinetobacter baumannii AYE by antimicrobial susceptibility assay; procedure, shortened: as §1
Acinetobacter baumannii [7] = test: Antibacterial activity against multidrug-resistant Acinetobacter baumannii BM4668 by antimicrobial susceptibility assay; procedure, shortened: as §1
Acinetobacter baumannii [8] = test: Antibacterial activity against Acinetobacter baumannii BM4587 by antimicrobial susceptibility assay; procedure, shortened: as §1
Acinetobacter baumannii [9] = test: Antibacterial activity against multidrug-resistant Acinetobacter baumannii BM4665 by antimicrobial susceptibility assay; procedure, shortened: as §1
Acinetobacter baumannii [10] = test: Antibacterial activity against Acinetobacter baumannii CIP70-10 by antimicrobial susceptibility assay; procedure, shortened: as §1

Compound	MIC (Acinetobacter baumannii [1]) [µg/mL]	MIC (Acinetobacter baumannii [2]) [µg/mL]	MIC (Acinetobacter baumannii [3]) [µg/mL]	MIC (Acinetobacter baumannii [4]) [µg/mL]	MIC (Acinetobacter baumannii [5]) [µg/mL]	MIC (Acinetobacter baumannii [6]) [µg/mL]	MIC (Acinetobacter baumannii [7]) [µg/mL]	MIC (Acinetobacter baumannii [8]) [µg/mL]	MIC (Acinetobacter baumannii [9]) [µg/mL]	MIC (Acinetobacter baumannii [10]) [µg/mL]
NCC[C@H](O)C(=O)N[C@@H]1C[C@H](N)[C@@H](O[C@H]2O[C@H](CN)[C@@H](O)[C@H](O)[C@H]2O)[C@H](O)[C@H]1O[C@H]1O[C@H](CO)[C@@H](O)[C@H](N)[C@H]1O [AMIKACIN]	6 (≈ 10.2 µM)	4 (≈ 6.83 µM)	> 256	8 (≈ 13.7 µM)	96 (≈ 164 µM)	96 (≈ 164 µM)	8 (≈ 13.7 µM)	4 (≈ 6.83 µM)	64 (≈ 109 µM)	6 (≈ 10.2 µM)
C[C@H]1[C@H](NC(=O)/C(=N\OC(C)(C)C(=O)O)c2csc(N)n2)C(=O)N1S(=O)(=O)O [AZTREONAM]	32 (≈ 73.5 µM)	32 (≈ 73.5 µM)	32 (≈ 73.5 µM)	16 (≈ 36.7 µM)	32 (≈ 73.5 µM)	> 256	48 (≈ 110 µM)	12 (≈ 27.6 µM)	6 (≈ 13.8 µM)	48 (≈ 110 µM)
CO/N=C(\C(=O)N[C@@H]1C(=O)N2C(C(=O)[O-])=C(C[N+]3(C)CCCC3)CS[C@H]12)c1csc(N)n1 [CEFEPIME]	2 (≈ 4.16 µM)	1.5 (≈ 3.12 µM)	32 (≈ 66.6 µM)	3 (≈ 6.24 µM)	8 (≈ 16.6 µM)	> 256	3 (≈ 6.24 µM)	0.75 (≈ 1.56 µM)	8 (≈ 16.6 µM)	1.5 (≈ 3.12 µM)
CO/N=C(\C(=O)N[C@@H]1C(=O)N2C(C(=O)O)=C(COC(C)=O)CS[C@H]12)c1csc(N)n1 [CEFOTAXIME]	6 (≈ 13.2 µM)	4 (≈ 8.78 µM)	32 (≈ 70.3 µM)	4 (≈ 8.78 µM)	> 256	> 256	8 (≈ 17.6 µM)	3 (≈ 6.59 µM)	4 (≈ 8.78 µM)	12 (≈ 26.3 µM)
CC(C)(O/N=C(\C(=O)N[C@@H]1C(=O)N2C(C(=O)[O-])=C(C[n+]3ccccc3)CS[C@H]12)c1csc(N)n1)C(=O)O [CEFTAZIDIME]	12 (≈ 22 µM)	8 (≈ 14.6 µM)	> 256	6 (≈ 11 µM)	> 256	> 256	16 (≈ 29.3 µM)	4 (≈ 7.32 µM)	3 (≈ 5.49 µM)	6 (≈ 11 µM)
O=C(N[C@H](CO)[C@H](O)c1ccc([N+](=O)[O-])cc1)C(Cl)Cl [CHLORAMPHENICOL]	> 256	96 (≈ 297 µM)	128 (≈ 396 µM)	> 256	> 256	> 256	> 256	96 (≈ 297 µM)	> 256	48 (≈ 149 µM)
O=C(O)c1cn(C2CC2)c2cc(N3CCNCC3)c(F)cc2c1=O [CIPROFLOXACIN]	0.38 (≈ 1.15 µM)	0.125 (≈ 0.377 µM)	24 (≈ 72.4 µM)	> 32	> 32	> 32	0.38 (≈ 1.15 µM)	0.094 (≈ 0.284 µM)	0.5 (≈ 1.51 µM)	0.125 (≈ 0.377 µM)
C[C@@H](O)[C@H]1C(=O)N2C(C(=O)O)=C(SCCNC=N)C[C@H]12 [IMIPENEM ANHYDROUS]	0.19 (≈ 0.635 µM)	0.25 (≈ 0.835 µM)	> 32	0.25 (≈ 0.835 µM)	2 (≈ 6.68 µM)	1 (≈ 3.34 µM)	0.25 (≈ 0.835 µM)	0.19 (≈ 0.635 µM)	0.5 (≈ 1.67 µM)	0.25 (≈ 0.835 µM)
CN(C)c1ccc(O)c2c1C[C@H]1C[C@H]3[C@H](N(C)C)C(O)=C(C(N)=O)C(=O)[C@@]3(O)C(O)=C1C2=O [MINOCYCLINE]	0.19 (≈ 0.415 µM)	0.064 (≈ 0.14 µM)	1 (≈ 2.19 µM)	0.75 (≈ 1.64 µM)	8 (≈ 17.5 µM)	0.5 (≈ 1.09 µM)	0.125 (≈ 0.273 µM)	0.064 (≈ 0.14 µM)	0.125 (≈ 0.273 µM)	0.047 (≈ 0.103 µM)
CCN[C@@H]1C[C@H](N)[C@@H](O[C@H]2OC(CN)=CC[C@H]2N)[C@H](O)[C@H]1O[C@H]1OC[C@](C)(O)[C@H](NC)[C@H]1O [NETILMICIN]	1.5 (≈ 3.15 µM)	2 (≈ 4.21 µM)	12 (≈ 25.2 µM)	16 (≈ 33.6 µM)	32 (≈ 67.3 µM)	48 (≈ 101 µM)	2 (≈ 4.21 µM)	1.5 (≈ 3.15 µM)	64 (≈ 135 µM)	2 (≈ 4.21 µM)
CCn1cc(C(=O)O)c(=O)c2cc(F)c(N3CCNCC3)cc21 [NORFLOXACIN]	4 (≈ 12.5 µM)	1.5 (≈ 4.7 µM)	192 (≈ 601 µM)	> 256	> 256	> 256	4 (≈ 12.5 µM)	1.5 (≈ 4.7 µM)	12 (≈ 37.6 µM)	2 (≈ 6.26 µM)
CO[C@H]1/C=C/O[C@@]2(C)Oc3c(C)c(O)c4c(O)c(c(/C=N/N5CCN(C)CC5)c(O)c4c3C2=O)NC(=O)/C(C)=C\C=C\[C@H](C)[C@H](O)[C@@H](C)[C@@H](O)[C@@H](C)[C@H](OC(C)=O)[C@@H]1C [RIFAMPIN]	3 (≈ 3.65 µM)	2 (≈ 2.43 µM)	2 (≈ 2.43 µM)	2 (≈ 2.43 µM)	> 32	16 (≈ 19.4 µM)	3 (≈ 3.65 µM)	1.5 (≈ 1.82 µM)	1.5 (≈ 1.82 µM)	4 (≈ 4.86 µM)
CN(C)[C@@H]1C(O)=C(C(N)=O)C(=O)[C@@]2(O)C(O)=C3C(=O)c4c(O)cccc4[C@@](C)(O)[C@H]3C[C@@H]12 [TETRACYCLINE]	8 (≈ 18 µM)	3 (≈ 6.75 µM)	12 (≈ 27 µM)	32 (≈ 72 µM)	32 (≈ 72 µM)	64 (≈ 144 µM)	8 (≈ 18 µM)	1.5 (≈ 3.38 µM)	3 (≈ 6.75 µM)	1 (≈ 2.25 µM)
CC1(C)S[C@@H]2[C@H](NC(=O)[C@H](C(=O)O)c3ccsc3)C(=O)N2[C@H]1C(=O)O [TICARCILLIN]	16 (≈ 41.6 µM)	12 (≈ 31.2 µM)	> 256	8 (≈ 20.8 µM)	> 256	> 256	24 (≈ 62.4 µM)	6 (≈ 15.6 µM)	2 (≈ 5.2 µM)	24 (≈ 62.4 µM)
CN(C)c1cc(NC(=O)CNC(C)(C)C)c(O)c2c1C[C@H]1C[C@H]3[C@H](N(C)C)C(O)=C(C(N)=O)C(=O)[C@@]3(O)C(O)=C1C2=O [TIGECYCLINE]	0.38 (≈ 0.649 µM)	0.125 (≈ 0.213 µM)	1.5 (≈ 2.56 µM)	3 (≈ 5.12 µM)	1.5 (≈ 2.56 µM)	1.5 (≈ 2.56 µM)	0.5 (≈ 0.854 µM)	0.094 (≈ 0.161 µM)	1.5 (≈ 2.56 µM)	0.125 (≈ 0.213 µM)
NC[C@H]1O[C@H](O[C@H]2[C@H](O)[C@@H](O[C@H]3O[C@H](CO)[C@@H](O)[C@H](N)[C@H]3O)[C@H](N)C[C@@H]2N)[C@H](N)C[C@@H]1O [TOBRAMYCIN]	1 (≈ 2.14 µM)	1.5 (≈ 3.21 µM)	96 (≈ 205 µM)	4 (≈ 8.56 µM)	12 (≈ 25.7 µM)	64 (≈ 137 µM)	2 (≈ 4.28 µM)	0.75 (≈ 1.6 µM)	16 (≈ 34.2 µM)	2 (≈ 4.28 µM)
GENTAMICIN	1.5	1.5	> 256	6	24	> 256	1.5	1	12	1.5
